According to ChEMBL document CHEMBL5724801, “EUbOPEN Chemogenomics Library - Multiplex” (2024):
“And” between values parts separate entries of the source, which are not always exact repeats. Identical values can stand only once.

Tested on: HEK-293T
Experiment: Multiplex assay against HEK293T
Format: toxicity, cell-based
Conditions: human
Method in brief: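 Cells were classed with CellPathfinder machine-learning gating, first as Hoechst high-intensity objects or normal cells, then (normal cells) as healthy, pyknosed or fragmented nuclei, and finally (pyknosed cells) as mitotic or apoptotic. Staining of live cells at seeding used Hoechst33342, BioTracker Green Microtubule Cytoskeleton Dye, MitoTracker Red and Annexin V Alexa Fluor 680, with imaging on a CQ1 microscope at 37°C and 5% CO2 after compound addition. Tubulin, mitochondrial-mass and membrane-permeability phenotypes are per cents of healthy-nucleus cells.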

[1] = 12 h, 1 µM, compound concentration 1 uM
[2] = 12 h, 10 µM, compound concentration 10 uM
[3] = 24 h, 1 µM, compound concentration 1 uM
[4] = 24 h, 10 µM, compound concentration 10 uM
[5] = 48 h, 1 µM, compound concentration 1 uM
[6] = 48 h, 10 µM, compound concentration 10 uM

## Oc1c(CN2CCN(c3ccccn3)CC2)cc(Cl)c2cccnc12
[1]
  Population Apoptotic (%): 30% and 45%
  Population Fragmented Nuclei (%): 6% and 5%
  Population Healthy Nuclei (%): 83% and 80%
  Population Hoechst High Intensity Objects (%): 7%
  Population Membrane Permeable-Phenotype (%): 0%
  Population Mitochondria Different-Phenotype (%): 44% and 59%
  Population Mitotic Cells (%): 70% and 54%
  Population Normal (%): 92%
  Population Pyknosed Nuclei (%): 10% and 13%
  Population Tubulin-Different-Phenotype (%): 34% and 20%
  Total Cell Count: 424 and 354
[2]
  Population Apoptotic (%): 71% and 73%
  Population Fragmented Nuclei (%): 16% and 18%
  Population Healthy Nuclei (%): 64% and 69%
  Population Hoechst High Intensity Objects (%): 11% and 6%
  Population Membrane Permeable-Phenotype (%): 0%
  Population Mitochondria Different-Phenotype (%): 64% and 70%
  Population Mitotic Cells (%): 28% and 26%
  Population Normal (%): 88% and 93%
  Population Pyknosed Nuclei (%): 18% and 12%
  Population Tubulin-Different-Phenotype (%): 20% and 32%
  Total Cell Count: 197 and 327
[3]
  Population Apoptotic (%): 34% and 33%
  Population Fragmented Nuclei (%): 6% and 7%
  Population Healthy Nuclei (%): 84%
  Population Hoechst High Intensity Objects (%): 3%
  Population Membrane Permeable-Phenotype (%): 0%
  Population Mitochondria Different-Phenotype (%): 22% and 40%
  Population Mitotic Cells (%): 65% and 66%
  Population Normal (%): 96%
  Population Pyknosed Nuclei (%): 9% and 8%
  Population Tubulin-Different-Phenotype (%): 23% and 13%
  Total Cell Count: 529 and 427
[4]
  Population Apoptotic (%): 93% and 81%
  Population Fragmented Nuclei (%): 18% and 21%
  Population Healthy Nuclei (%): 65% and 63%
  Population Hoechst High Intensity Objects (%): 13% and 7%
  Population Membrane Permeable-Phenotype (%): 1%
  Population Mitochondria Different-Phenotype (%): 65% and 78%
  Population Mitotic Cells (%): 6% and 18%
  Population Normal (%): 86% and 92%
  Population Pyknosed Nuclei (%): 15%
  Population Tubulin-Different-Phenotype (%): 19% and 34%
  Total Cell Count: 227 and 354
[5]
  Population Apoptotic (%): 29% and 31%
  Population Fragmented Nuclei (%): 12% and 10%
  Population Healthy Nuclei (%): 80% and 83%
  Population Hoechst High Intensity Objects (%): 3%
  Population Membrane Permeable-Phenotype (%): 0%
  Population Mitochondria Different-Phenotype (%): 22% and 17%
  Population Mitotic Cells (%): 70% and 68%
  Population Normal (%): 96%
  Population Pyknosed Nuclei (%): 6% and 5%
  Population Tubulin-Different-Phenotype (%): 16% and 10%
  Total Cell Count: 689 and 518
[6]
  Population Apoptotic (%): 83% and 94%
  Population Fragmented Nuclei (%): 23% and 28%
  Population Healthy Nuclei (%): 44% and 49%
  Population Hoechst High Intensity Objects (%): 25% and 14%
  Population Membrane Permeable-Phenotype (%): 0%
  Population Mitochondria Different-Phenotype (%): 60% and 81%
  Population Normal (%): 74% and 85%
  Population Pyknosed Nuclei (%): 31% and 22%
  Population Tubulin-Different-Phenotype (%): 30% and 42%
  Total Cell Count: 204 and 295

## COc1cc(OC2CCN(C(C)=O)CC2)ccc1C(=O)N1CCC(N2C(=O)OCc3ccccc32)CC1
[1]
  Population Apoptotic (%): 28% and 48%
  Population Fragmented Nuclei (%): 5%
  Population Healthy Nuclei (%): 83% and 76%
  Population Hoechst High Intensity Objects (%): 7%
  Population Membrane Permeable-Phenotype (%): 0%
  Population Mitochondria Different-Phenotype (%): 37% and 59%
  Population Mitotic Cells (%): 71% and 51%
  Population Normal (%): 92%
  Population Pyknosed Nuclei (%): 11% and 18%
  Population Tubulin-Different-Phenotype (%): 26% and 21%
  Total Cell Count: 477 and 381
[2]
  Population Apoptotic (%): 40% and 67%
  Population Fragmented Nuclei (%): 9% and 4%
  Population Healthy Nuclei (%): 77% and 80%
  Population Hoechst High Intensity Objects (%): 8% and 6%
  Population Membrane Permeable-Phenotype (%): 0%
  Population Mitochondria Different-Phenotype (%): 57% and 77%
  Population Mitotic Cells (%): 60% and 32%
  Population Normal (%): 91% and 93%
  Population Pyknosed Nuclei (%): 13% and 14%
  Population Tubulin-Different-Phenotype (%): 47% and 40%
  Total Cell Count: 436 and 316
[3]
  Population Apoptotic (%): 28% and 48%
  Population Fragmented Nuclei (%): 9% and 7%
  Population Healthy Nuclei (%): 78% and 80%
  Population Hoechst High Intensity Objects (%): 4% and 6%
  Population Membrane Permeable-Phenotype (%): 2% and 0%
  Population Mitochondria Different-Phenotype (%): 25% and 40%
  Population Mitotic Cells (%): 71% and 51%
  Population Normal (%): 95% and 93%
  Population Pyknosed Nuclei (%): 11% and 12%
  Population Tubulin-Different-Phenotype (%): 17% and 15%
  Total Cell Count: 598 and 491
[4]
  Population Apoptotic (%): 31% and 49%
  Population Fragmented Nuclei (%): 8% and 7%
  Population Healthy Nuclei (%): 78%
  Population Hoechst High Intensity Objects (%): 3% and 4%
  Population Membrane Permeable-Phenotype (%): 0%
  Population Mitochondria Different-Phenotype (%): 44% and 58%
  Population Mitotic Cells (%): 68% and 50%
  Population Normal (%): 96% and 95%
  Population Pyknosed Nuclei (%): 13% and 14%
  Population Tubulin-Different-Phenotype (%): 36% and 29%
  Total Cell Count: 523 and 393
[5]
  Population Apoptotic (%): 20% and 33%
  Population Fragmented Nuclei (%): 13% and 11%
  Population Healthy Nuclei (%): 78% and 80%
  Population Hoechst High Intensity Objects (%): 3% and 2%
  Population Membrane Permeable-Phenotype (%): 1%
  Population Mitochondria Different-Phenotype (%): 19% and 23%
  Population Mitotic Cells (%): 79% and 66%
  Population Normal (%): 96% and 97%
  Population Pyknosed Nuclei (%): 8% and 7%
  Population Tubulin-Different-Phenotype (%): 13% and 12%
  Total Cell Count: 902 and 655
[6]
  Population Apoptotic (%): 36%
  Population Fragmented Nuclei (%): 13% and 12%
  Population Healthy Nuclei (%): 78% and 80%
  Population Hoechst High Intensity Objects (%): 4% and 3%
  Population Membrane Permeable-Phenotype (%): 0%
  Population Mitochondria Different-Phenotype (%): 30% and 39%
  Population Mitotic Cells (%): 63%
  Population Normal (%): 95% and 96%
  Population Pyknosed Nuclei (%): 8% and 7%
  Population Tubulin-Different-Phenotype (%): 21% and 16%
  Total Cell Count: 813 and 625
